# Measurements collected from several papers.
SMILES,organism,test,system,setting,measurement,result
O=C1NC(=S)N/C1=C\c1c2ccccc2c(-c2ccc(N(c3ccccc3)c3ccccc3)cc2)c2ccccc12,Staphylococcus epidermidis,"microbial growth, broth dilution",ATCC12228,,MIC,> 1000 µg/mL
O=C(Nc1cncc(-c2nc3ccccc3o2)c1)c1cc([N+](=O)[O-])c(N2CCNCC2)cc1Cl,Leishmania mexicana,parasite growth,J774.A1,"intracellular, amastigote",EC50,0.75 µM
CC1(C)CC[C@]2(NC(=O)NCCN3CCCC3)CC[C@]3(C)C(=CC[C@@H]4[C@@]5(C)CC[C@@H]6OC(C)(C)OC[C@@]6(C)[C@@H]5CC[C@]43C)[C@@H]2C1,Leishmania mexicana,"parasite growth, resazurin",,"50 µM, amastigote",inhibition,99.1%
Cc1ccc(-c2nc3ccccc3s2)cc1NC(=O)c1cc([N+](=O)[O-])c(N2CCCCC2)cc1Cl,Leishmania mexicana,parasite growth,J774.A1,"intracellular, amastigote",EC50,> 10 µM
O=C(O)CN1C(=O)/C(=C/c2ccc(-c3ccc(N(c4ccccc4)c4ccccc4)cc3)cc2)NC1=S,Staphylococcus epidermidis,"microbial killing, broth dilution",ATCC12228,,MBC,3.9 µg/mL
CC1(C)CC[C@]2(C(=O)O)CC[C@]3(C)C(=CC[C@@H]4[C@@]5(C)CC[C@H](O[C@@H]6OC[C@H](O)[C@H](O)[C@H]6O)[C@@](C)(CO)[C@@H]5CC[C@]43C)[C@@H]2C1,Leishmania mexicana,"parasite growth, resazurin",,"50 µM, amastigote",inhibition,96.9%
O=C(Nc1ccccc1-c1ccc(F)c(F)c1)c1nccnc1C(F)(F)F,Verticillium,microbial growth,,,EC50,11 µg/mL
CC1(C)CC[C@]2(NC(=O)N3CCC[C@H]3CN3CCCC3)CC[C@]3(C)C(=CC[C@@H]4[C@@]5(C)CC[C@@H]6OC(C)(C)OC[C@@]6(C)[C@@H]5CC[C@]43C)[C@@H]2C1,Leishmania mexicana,"parasite growth, resazurin",,"50 µM, amastigote",inhibition,97.6%
Cc1ccc(-c2nc3ccccc3s2)cc1NC(=O)c1cc([N+](=O)[O-])c(NCCN)cc1Cl,Leishmania mexicana,parasite growth,J774.A1,"intracellular, amastigote",EC50,0.25 µM
